We go through seven compounds from ChEMBL document CHEMBL1138254, “Stereoselective synthesis and cytotoxicity of a cancer chemopreventive naphthoquinone from Tabebuia avellanedae” (Bioorg Med Chem Lett, 2007).

The subject of one experiment is PC-3. In words: Cytotoxicity against human PC3 cells assessed as cell viability by tryptan blue staining method. In kind it is functional, cell-based. In short, it runs like this: (§1)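 Human cancer lines PC-3 (prostate), A549 (lung) and MCF-7 (breast) were treated with compound. Viability was assessed by Trypan blue staining, and EC50 is reported in µM.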
The test system of a further experiment is A549. In words: Cytotoxicity against human A549 cells assessed as cell viability by tryptan blue staining method. In kind it is functional, cell-based. In short, it runs like this: as §1
For the next experiment, the system named is MCF7. The experiment is described as follows: Cytotoxicity against human MCF7 cells assessed as cell viability by tryptan blue staining method. In kind it is functional, cell-based. In short, it runs like this: as §1
A short description of experiment [1]: Cytotoxicity against human Fb cells assessed as cell viability by tryptan blue staining method. In kind it is cell-based. In outline:
(§2)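 Human normal cell lines were treated with compound: Fb (skin), Hc (liver), MPC-5 (lung) and IE (colon). Viability was assessed by Trypan blue staining, and EC50 is reported in µM.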

Experiment [2] can be described thus: Cytotoxicity against human Hc cells assessed as cell viability by tryptan blue staining method. In kind it is cell-based. In short, it runs like this:
as §2

A short description of experiment [3]: Cytotoxicity against human MPC5 cells assessed as cell viability by tryptan blue staining method. In kind it is cell-based. The following applies: MPC-5. In outline:
as §2

Experiment [4] is described as follows: Cytotoxicity against human IE cells assessed as cell viability by tryptan blue staining method. In kind it is cell-based. In short, it runs like this:
as §2

In experiment [5] the test system is Human gammaherpesvirus 4. In words: Inhibition of TPA-induced EBV-EA activation in Raji cells at 1000 mol ratio/TPA relative to control. In kind it is functional. In short, it runs like this:
(§3)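 TPA-induced EBV-EA activation in Raji cells, with TPA at 32 pmol and test agent at 1000, 500, 100 and 10 mol ratio/TPA. EA-positive cells are expressed relative to the positive control (TPA alone, 100%). An IC50 in µM is derived from the dose series. Curcumin served as the positive control substance.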

The test system of experiment [6] is Human gammaherpesvirus 4. In words: Inhibition of TPA-induced EBV-EA activation in Raji cells at 500 mol ratio/TPA relative to control. In kind it is functional. In outline: as §3
Experiment [7] concerns Human gammaherpesvirus 4. In words: Inhibition of TPA-induced EBV-EA activation in Raji cells at 100 mol ratio/TPA relative to control. In kind it is functional. In outline:
as §3

Experiment [8] relates to Human gammaherpesvirus 4. In words: Inhibition of TPA-induced EBV-EA activation in Raji cells at 10 mol ratio/TPA relative to control. In kind it is functional. In outline:
as §3

Experiment [9] relates to Human gammaherpesvirus 4. The experiment is described as follows: Inhibition of TPA-induced EBV-EA activation in Raji cells. In kind it is functional, organism-based. The following applies: human gammaherpesvirus 4, Raji. In short, it runs like this: as §3
Experiment [10] deals with Raji. In words: Cell viability in Raji cells at 1000 mol ratio/TPA by tryptan blue staining relative to control. In kind it is functional, Homo sapiens. In outline: (§4)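 Raji cells co-treated with test agent and 32 pmol TPA in the EBV-EA activation assay. Doses were 10, 100, 500 or 1000 mol ratio relative to TPA. Viability was scored by Trypan blue staining and given as percent of Raji cells viable.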

For experiment [11], the system named is Raji. In words: Cell viability in Raji cells at 500 mol ratio/TPA by tryptan blue staining relative to control. In kind it is functional, Homo sapiens. In outline: as §4
For experiment [12], the system named is Raji. In words: Cell viability in Raji cells at 100 mol ratio/TPA by tryptan blue staining relative to control. In kind it is functional, Homo sapiens. In short, it runs like this:
as §4

The test system of experiment [13] is Raji. In words: Cell viability in Raji cells at 10 mol ratio/TPA by tryptan blue staining relative to control. In kind it is functional, Homo sapiens. In outline:
as §4

For orientation: EC50 means the midpoint of the concentration-response curve. As a reminder, the IC50 is the concentration needed to halve the response being measured. A higher IC50 goes with lower potency.

Consider `C[C@H](O)c1cc2c(o1)C(=O)c1cccc(O)c1C2=O`, for which the concentration for a half-maximal effect (EC50) turned out to be 0.14 µM in the experiment with PC-3; 0.96 µM in the experiment with A549; 3.5 µM in the experiment with MCF7; 11.1 µM in experiment [1]; 11.1 µM in experiment [2]; 29.7 µM in experiment [3]. Also, the EC50 in [4] stood at 54.5 µM. In addition, the “EBV-EA positive cells %” value in the experiment on Human gammaherpesvirus 4 [5] was determined as 0%; in the experiment with Human gammaherpesvirus 4 [6], 4.4%; in the experiment on Human gammaherpesvirus 4 [7] it was 16.9%; in the experiment on Human gammaherpesvirus 4 [8], 50%. In the experiment on Human gammaherpesvirus 4 [9], this compound gave an IC50 of 33.2 µM. In addition, the Activity in the experiment on Raji [10] is on record as 60%; with Raji [11] it was 60%; with Raji [12] it was >80%; with Raji [13], >80%.
For the compound `CC1(C)CCC2=C(O1)c1ccccc1C(=O)C2=O` [LAPACHONE], the “EBV-EA positive cells %” value in the experiment with Human gammaherpesvirus 4 [5] came to 4.7%; in the experiment on Human gammaherpesvirus 4 [6], 21.7%; in the experiment with Human gammaherpesvirus 4 [7], 50.4%; in the experiment on Human gammaherpesvirus 4 [8] it was 73.1%. Besides, 210 µM corresponded to half-maximal inhibition with Human gammaherpesvirus 4 [9] (IC50). Besides, the Activity with Raji [10] is 50%; in the experiment with Raji [11], >80%; with Raji [12], >80%; in the experiment on Raji [13], >80%.
In the case of `C[C@@H](O)c1cc2c(o1)C(=O)c1cccc(O)c1C2=O`, the EC50 came out at 0.93 µM with PC-3; 3 µM with A549; 9.3 µM in the experiment on MCF7; 39.7 µM in experiment [1]; 29.8 µM in experiment [2]; 65.9 µM in experiment [3]. In experiment [4], the EC50 came out at 39.7 µM. Besides, the “EBV-EA positive cells %” value with Human gammaherpesvirus 4 [5] is reported as 0%; in the experiment on Human gammaherpesvirus 4 [6], 9.7%; with Human gammaherpesvirus 4 [7], 24.7%; in the experiment with Human gammaherpesvirus 4 [8], 59.4%. In the experiment on Human gammaherpesvirus 4 [9], this compound displayed an IC50 of 38.9 µM. In addition, the Activity in the experiment on Raji [10] was 70%; with Raji [11], >80%; in the experiment with Raji [12], >80%; in the experiment with Raji [13] it was >80%.
In the case of `CC(O)c1cc2c(o1)C(=O)c1cccc(O)c1C2=O` (centres undefined), the concentration giving a half-maximal response (EC50) in the experiment on PC-3 stood at 0.56 µM; in the experiment on A549 it was 3.24 µM; in the experiment on MCF7, 8.5 µM; in [1], 45.4 µM; in experiment [2], 89.3 µM; in [3], 89.3 µM. For the same compound, in experiment [4], the EC50 is 158 µM. Also, the “EBV-EA positive cells %” value is recorded as 0% with Human gammaherpesvirus 4 [5], 6.2% in the experiment on Human gammaherpesvirus 4 [6], 20.7% with Human gammaherpesvirus 4 [7] and 52.9% with Human gammaherpesvirus 4 [8]. Also, half-maximal inhibition with Human gammaherpesvirus 4 [9] (IC50) was put at 34.9 µM. In addition, the Activity is reported as 60% in the experiment with Raji [10], 70% in the experiment on Raji [11], >80% in the experiment on Raji [12] and >80% in the experiment with Raji [13].
In the case of `CO[C@@]12[C@H](COC(N)=O)C3=C(C(=O)C(C)=C(N)C3=O)N1C[C@@H]1N[C@@H]12` [MITOMYCIN], the EC50 with PC-3 was 0.14 µM; in the experiment with A549, 0.43 µM; in the experiment on MCF7, 0.96 µM; in experiment [1], 0.93 µM; in experiment [2], 1.46 µM; in experiment [3], 2.1 µM. In addition, the EC50 in [4] stood at 1.46 µM.
`CC(C)=CCC1=C(O)C(=O)c2ccccc2C1=O` [LAPACHOL]: the “EBV-EA positive cells %” value was determined as 8.9% in the experiment on Human gammaherpesvirus 4 [5], 32.8% in the experiment with Human gammaherpesvirus 4 [6], 65.2% with Human gammaherpesvirus 4 [7] and 86.6% with Human gammaherpesvirus 4 [8]. Besides, inhibition with Human gammaherpesvirus 4 [9] was half-maximal at 311 µM (IC50). In addition, the Activity is reported as 50% in the experiment on Raji [10], 60% in the experiment on Raji [11], >80% in the experiment on Raji [12] and >80% in the experiment with Raji [13].
In the experiment on Human gammaherpesvirus 4 [9], `COc1cc(/C=C/C(=O)CC(=O)/C=C/c2ccc(O)c(OC)c2)ccc1O` [CURCUMIN] gave a half-maximal inhibitory concentration (IC50) of 345 µM.
